Source: PubChem
HSV replic up = enhancers of HSV replication in host cells, fold increase, host cell viability. maximum fold increase. hit rate 0.005% among 220,000. AID 1956, 2009. HSV replication augmentation in cells; in the data active means maximum fold increase above about 1.5; inconclusive means no clear call, values can overlap the other calls; tested in PC3 cells
Lmaj promast = Leishmania major promastigote growth inhibition, primary screen. AID 1063, 2008. hit rate 9% among 200,000. Leishmania major promastigotes, resazurin fluorescence viability. inhibition, % at 10 µM; in the data active means inhibition above about 50%;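 further: promastigotes grown with compound for 44 hours at 28 °C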
Dynein transport = inhibitors of GR-EGFP nuclear translocation, primary screen, dynein cargo transport inhibitor project, imaging, high-content, 3617.4 mouse cells. test concentration mostly 20 µM; stimulated with dexamethasone, 1 µM; hits give low values. z-score, hits read low. hit rate 0.47% among 220,000;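 active means plate z-score of nuclear minus cytoplasmic receptor signal below a set negative limit, without overly bright fluorescence or cell loss, cut at about -3.5 in these data, passing the limit was not always enough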;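 further: z-score of nuclear minus cytoplasmic ring GR-EGFP intensity difference per well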
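Buffer or medium: tetracycline-free induction medium containing charcoal-stripped FBS / Reagent: dexamethasone agonist, 1.0 µM final, for 30 min / Technique: automated 10x imaging of fixed Hoechst-stained cells / Times: induction 48 h, compound 1 h, agonist 30 min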
MT stabilize HCS = microtubule stabilizers in HeLa cells, primary screen, imaging, high-content imaging | HeLa tubulin immunostaining HCS, 24 h; share of cells brighter than vehicle mean+2SD | % tubulin-high responders, % at 10 µM | hit rate 0.83% among 200,000 | AID 2205, 2009;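 active means plate Z-score above 3 for both tubulin-high and condensed-nucleus cell shares, with cell loss under 80%, at 10 µM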;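 further: anti alpha tubulin signal scored within the nucleus-defined area of each cell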
b-catenin transl = modulators of beta-catenin nuclear translocation, primary screen, imaging, HeLa cells, immunofluorescence, high-content | hit rate 0.3% among 190,000 | AID 1665, 2009 | nuclear translocation activity, % at 5 µM;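 active means nuclear translocation activity above 50% at 5 µM, with a well cell count of 50 or more; inconclusive means wells under 50 cells across six images, flagged as toxic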;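 further: per-cell ratio of nuclear to cytoplasmic median beta-catenin stain intensity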
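Test system: HeLa cells, endogenous beta-catenin; Compound: single 5 µM dose plus 0.02–20 µM confirmation series; Times: compound exposure 24 h at 37°C; Signal: fluorescence imaging of beta-catenin antibody stain plus DAPI; Read-out: % activation, nuclear-to-cytoplasmic median beta-catenin signal ratio per cell.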
Dynein inh conf = dynein cargo transport inhibitors, GR-EGFP translocation, confirmation, imaging, high-content imaging, GR-EGFP cells; shares compounds with Dynein transport; AID 463116, 2010; hit rate 69% among 1,000; 3617.4 GR-EGFP nuclear translocation imaging, dexamethasone-induced; calls only at 20 µM;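 active means inhibition of receptor movement into the nucleus at or above a set limit in both runs, with normal cell brightness and cell count; inconclusive means limit reached in only one run, brightness and count normal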;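 further: dexamethasone at 1 µM final in well for 30 min; nuclear minus cytoplasmic GR-EGFP mean intensity difference in channel 2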
Of the large screens only hits and unclear results are named; the others gave an inactive call (follow-up assays come after a bar, where shown). A selection: hits, their analogues and other compounds. The true share with any hit is near 8.9%.

COc1ccc(C(NC(=O)c2ccco2)c2ccc(OC)c(OC)c2)cc1 (stereo unspecified)	none (no result: b-catenin transl)
O=C1CSC(=S)N1Cc1cccnc1	Lmaj promast 100, Dynein transport -4.6 | Dynein inh conf inactive
Cc1nc([N+](=O)[O-])c(Br)n1CC(=O)c1ccc2ccccc2c1	Lmaj promast 100, Dynein transport -4.3 (no result: b-catenin transl) | Dynein inh conf active
OC(C#CCCN1CCCCC1)(c1ccccc1)c1ccccc1	none (no result: Lmaj promast, MT stabilize HCS)
FC(F)Sc1ccc(Nc2ncnc3nc[nH]c23)cc1	none
C=C1C(=O)C=C2CN(C(=O)c3ccccc3)[C@@](Cc3ccc(F)cc3)(C(=O)OC)[C@@H]12	Lmaj promast 100.4, Dynein transport -4.96 | Dynein inh conf active
CCCCC1OC2(C)OC(=N)C1(C#N)C(C#N)(C#N)C2c1ccccc1 (stereo unspecified)	HSV replic up inconclusive, Dynein transport -4.5 | Dynein inh conf active
CCN(CC(=O)Nc1ccccc1SC)Cc1nc2ccccc2c(=O)[nH]1	none (no result: Lmaj promast, MT stabilize HCS)
Nc1cc2nn(-c3ccccc3)nc2cc1Cl	none
Cc1ccc(-c2cn3cccnc3n2)cc1NC(=O)c1ccc(Br)o1	none
COc1ccccc1-c1cnnc(N/N=C/c2ccc(-c3cccc(Br)c3)o2)n1	none
CC(C)NC(=O)CC(=O)N/N=C/c1c(F)cccc1Cl	none
CC(CCc1ccccc1)NC(=O)CSc1cccc[n+]1[O-] (stereo unspecified)	none
CCc1ccc(NC(=O)Nc2cccs2)cc1	none
CCOc1ccc2noc3c2c1C(=O)c1ccccc1-3	HSV replic up inconclusive, Dynein transport -7.5 | Dynein inh conf active
CN(C)c1oc(-c2ccccc2[N+](=O)[O-])nc1C#N	Dynein transport -5.1 (no result: Lmaj promast, MT stabilize HCS) | Dynein inh conf inactive
COCCn1nnnc1C(c1ccccc1)N1CCN(c2ccccc2)CC1 (stereo unspecified)	none
CCCc1nc2oc3c(Cl)ncnc3c2c2c1CCCC2	Dynein transport -5.48 (no result: Lmaj promast, MT stabilize HCS) | Dynein inh conf inconclusive
Cc1ccc(NC(=O)c2cc(N3C(=O)C=CC3=O)ccc2N2CCOCC2)cc1	Dynein transport -4.87 | Dynein inh conf active
COc1ccc(OCC(=O)Nc2cccc(NC(=O)COc3ccc(OC)cc3)n2)cc1	none
CCCOP(=O)(c1ccc(N(C)C)cc1)C(Nc1ccccc1)c1ccc(N(C)C)cc1 (stereo unspecified)	none
COc1cc(OC)nc(-n2ncc(Br)c(Br)c2=O)n1	Lmaj promast 100, Dynein transport -3.5 (no result: b-catenin transl) | Dynein inh conf active
COc1cc(C(=O)Oc2cccc(C)c2)cc(OC)c1OC	none
CCN1CCN(Cc2cc(=O)oc3cc4c(cc23)CCC4)CC1	none
CC(C)Cc1nc2oc3c(Cl)ncnc3c2c2c1CCCC2	Dynein transport -5.68 (no result: Lmaj promast, MT stabilize HCS) | Dynein inh conf active
COc1ccc(OC(C)c2nnc(N)s2)cc1 (stereo unspecified)	none
CCCc1cc(=O)[nH]c(SCCN2C(=O)c3ccccc3C2=O)n1	none
CC[N+](C)(C)CCN(Cc1ccc(Cl)cc1)c1ccccn1	none
Cc1cc(/C=C(\C#N)c2nc3ccccc3[nH]2)c(C)n1C	none
CS(=O)(=O)c1nc(-c2ccc(F)cc2)cc(C(F)(F)F)n1	none | Dynein inh conf inactive
CC1CCN(S(=O)(=O)c2ccc(NC(=O)CN3CCOCC3)cc2)CC1	none
O=C1c2ccccc2-c2onc3ccc(NCc4ccco4)c1c23	none | Dynein inh conf inactive
COc1cccc(CNCCO)c1OCc1ccccc1	none
Cc1ccc(C(=O)NC(=S)Nc2ccc(NC(=O)c3cccc(Cl)c3)cc2)cc1	none
NNC(=O)C1=NOC(CNc2ncc(C(F)(F)F)cc2Cl)C1 (stereo unspecified)	none
CS(=O)(=O)N1N=C(c2ccccc2)CC1c1ccc2c(c1)OCO2 (stereo unspecified)	none (no result: HSV replic up) | Dynein inh conf inactive
Cc1sc2ncnc(SCC(=O)N3CCCC3)c2c1C	none
CN(C)S(=O)(=O)c1cccc(NC(=O)COC(=O)/C=C/c2ccco2)c1	none
O=[N+]([O-])c1ccc(-n2nnnc2-c2ccccc2)c([N+](=O)[O-])c1	Lmaj promast 100, Dynein transport -6.6 | Dynein inh conf active
Cc1cccc(/C=N/Nc2ccc3ccccc3n2)c1	none
N=c1n(CCN2CCCC2)c2ccccc2n1CC(O)c1ccco1 (stereo unspecified)	none
CN1CCN(CC(O)COC(c2ccccc2)c2ccccc2)CC1 (stereo unspecified)	none
Cc1cccc(NC(=O)CCN2CCOCC2)c1	none
Cc1cc(Oc2ccc(-c3ccccc3)cc2)n2ncnc2n1	Dynein transport -4.7 | Dynein inh conf active
COC(=O)c1ccc(-n2c(C)cc(C(=O)CCl)c2C)cc1	Lmaj promast 101, Dynein transport -5 | Dynein inh conf active
N#CC1=C(N)OC2=C(CC/C2=C\c2ccccc2)C1c1ccccc1 (stereo unspecified)	Lmaj promast 101 (no result: HSV replic up) | Dynein inh conf active
CCCCn1c(=S)[nH]c2ccc(N3CCOCC3)cc2c1=O	none
Cc1[nH][nH]c(=O)c1C(c1ccc(-c2cccc(Cl)c2)o1)c1c(C)[nH][nH]c1=O	none (no result: Lmaj promast, MT stabilize HCS)
O=C(CN(c1cccc(C(F)(F)F)c1)S(=O)(=O)c1ccc(Cl)c([N+](=O)[O-])c1)NCc1ccccc1Cl	Lmaj promast 100, Dynein transport -3.7 | Dynein inh conf inactive
CCN(CC)c1ccc(N=Cc2ccc([N+](=O)[O-])o2)cc1	Lmaj promast 91, Dynein transport -3.8 | Dynein inh conf inconclusive
COc1cccc(C(=O)N/N=C(/CCC(=O)O)c2ccccc2)c1	none
CCOC(=O)C=C(C(=O)OCC)C(=O)OCC	Lmaj promast 100, Dynein transport -4.2 | Dynein inh conf active
CCOC(=O)CS(=O)(=O)c1nc(-c2ccc(F)cc2)cc(C(F)(F)F)n1	none | Dynein inh conf active
COc1ccc(-c2cc(C(F)(F)F)nc(S(C)(=O)=O)n2)cc1	Lmaj promast 100, Dynein transport -5.3 (no result: b-catenin transl) | Dynein inh conf inactive
COc1cc(/C=N/NC(=O)c2ccccc2)ccc1O	none
COc1ccc(N(CC(=O)Nc2cc(OC)ccc2OC)S(C)(=O)=O)cc1	none
COc1ccc(N2C(=O)CC(Sc3ncn[nH]3)C2=O)c(OC)c1 (stereo unspecified)	Dynein transport -4 | Dynein inh conf active
O=C(CN(c1cccc(C(F)(F)F)c1)S(=O)(=O)c1ccc(Cl)c([N+](=O)[O-])c1)NCc1ccccc1	Lmaj promast 63, Dynein transport -5.5 | Dynein inh conf active
C/C(=N\NC1=NCCN1)c1ccccc1	none (no result: Lmaj promast, MT stabilize HCS)
CCOC(=O)C(=Cc1ccc(F)cc1)C(=O)OCC	Dynein transport -5.21 | Dynein inh conf active
Cc1ccc(NC(=S)NCC2CCCO2)cc1C (stereo unspecified)	none
Cc1ccc(Cl)cc1N1CCN(C(=O)C2CCN(c3nnc(-n4cccc4)s3)CC2)CC1	none
Cc1ccc(-c2nc3ccccc3c(=O)n2CCCN2CCOCC2)cc1	none
